# APJ ag: agonists of human apelin receptor APJ, primary screen, CHO-K1 cells, PathHunter beta-arrestin, luminescence. P35414. 0% DMSO wells, 100% apelin. activation, % at 20 µM. 0.11% of 330,000 active. AID 2520, 2010;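 active = activation more than six SD over the plate average, tested at 20 µM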;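 also: 0% = DMSO alone and 100% = apelin-13 at 10 nM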
#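 Test system – PathHunter CHO-K1 APJ (AGTRL-1) beta-arrestin reporter cells · Input – 1000 cells/well · Compound – single test compound dose, 20 µM final, 1% DMSO · Times – compound stimulation 90 min at 25 °C, detection 60 min · Technique – beta-gal luminescence · Read-out basis – APJ–arrestin association signal · Control set – negative DMSO alone, positive Apelin-13 at 10 nM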
# Beta2AR agonist: beta2AR agonists driving receptor internalization, primary screen, cell-based, FAP fluorogen, flow cytometry; response, % (test concentration not listed); Beta-2 adrenergic receptor (Homo sapiens), P07550; 0.43% of 340,000 active; Am2.2-beta2AR cells;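 active = response above a set limit, near 3 SD of response in nonfluorescent compounds, cut at about 42% in these data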
# CXCR6 block: CXCR6 receptor inhibitors, primary screen, cell-based, beta-arrestin, luminescence, CHO-K1 PathHunter, 1536-well | C-X-C chemokine receptor type 6 (Homo sapiens), O00574 | inhibition, % at 20 µM | 0.36% of 360,000 active; in the data active = inhibition above about 34%, passing the limit was not always enough;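 also: antagonist mode with CXCL16 agonist at 10 nM final; 0% = 10 nM CXCL16 with DMSO and 100% = unstimulated wells without agonist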
# CCR6 antagonist: CCR6 receptor antagonists, primary screen, cell-based, CHO-K1, luminescence, beta-arrestin, uHTS; C-C chemokine receptor type 6 (Homo sapiens), P51684; CHO-K1 CCR6 PathHunter beta-arrestin, CCL20-stimulated; inhibition, % at 20 µM; 0.49% of 340,000 active; AID 493098, 2011;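 active = compounds whose inhibition of the agonist-driven luminescence signal at 20 µM reaches about 50%, limit read from the data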;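 also: cells stimulated with CCL20 at 14 nM final; plate controls were DMSO with CCL20 for no effect and DMSO without agonist for full effect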
# Target sequence (P51684 whole entry, looked up): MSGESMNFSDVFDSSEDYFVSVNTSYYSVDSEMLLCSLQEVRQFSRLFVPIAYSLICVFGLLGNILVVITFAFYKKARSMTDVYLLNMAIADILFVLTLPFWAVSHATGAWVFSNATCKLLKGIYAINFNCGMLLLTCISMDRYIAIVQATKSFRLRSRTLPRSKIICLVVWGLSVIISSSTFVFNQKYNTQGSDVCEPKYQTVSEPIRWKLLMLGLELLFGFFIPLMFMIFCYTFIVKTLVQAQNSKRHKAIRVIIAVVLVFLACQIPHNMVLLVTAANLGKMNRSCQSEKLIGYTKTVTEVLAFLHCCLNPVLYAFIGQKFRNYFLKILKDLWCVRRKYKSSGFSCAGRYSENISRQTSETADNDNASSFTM
# PfGluPho inh: PfG6PD enzyme inhibitors, primary screen, biochemical, fluorescence intensity, uHTS | glucose-6-phosphate dehydrogenase-6-phosphogluconolactonase (Plasmodium falciparum 3D7) | PfGluPho enzyme, NADPH resazurin-diaphorase fluorescence | inhibition, % at 20 µM | 0.78% of 350,000 active;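 active = inhibition reaching at least a set limit at 20 µM in the primary screen, cut at about 59% in these data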;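 also: 0% = DMSO wells with substrate and 100% = DMSO wells lacking glucose-6-phosphate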
# APJ antagonist: antagonists of human apelin receptor APJ, primary screen, CHO-K1 cells, beta-arrestin complementation, luminescence; P35414; inhibition, % at 20 µM; 0.32% of 330,000 active;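 active = inhibition above about 40% at 20 µM, limit read from the data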;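 also: cells challenged with 10 nM apelin-13 agonist together with compound; plate controls were apelin-13 plus DMSO wells for no effect and DMSO wells lacking apelin-13 for full effect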
# PfG6PD confirm: PfG6PD inhibitors, hit retest, confirmation, biochemical, fluorescence intensity, single concentration | shares compounds with PfGluPho inh | recombinant PfGluPho, NADPH-diaphorase-resazurin fluorescence | inhibition, % at 20 µM | 34% of 2,400 active | AID 504753, 2011;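 active = inhibition of at least 50% at 20 µM in any single replicate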;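 also: 0% = DMSO with substrate and 100% = DMSO lacking glucose-6-phosphate substrate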
# Diaph ctr 10uM: diaphorase inhibitors and chemical oxidizers, confirmation, counter-screen for P. falciparum G6PD inhibitor project, biochemical, fluorescence intensity, 10 µM NADPH. shares compounds with PfGluPho inh. AID 504862, 2011. 39% of 820 active. inhibition, % at 20 µM. diaphorase-coupled resazurin reduction, NADPH 10 uM;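 active = average inhibition reaching 50% or more with the compound at 20 µM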;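 also: resorufin red fluorescence formed as diaphorase reduces resazurin using NADPH; 0% = DMSO with enzyme and 100% = DMSO without enzyme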
# Diaphorase 30uM: diaphorase inhibitors and chemical oxidizers, confirmation, counter-screen for P. falciparum G6PD inhibitor project, biochemical, fluorescence intensity, 30 µM NADPH; AID 504863, 2011; inhibition, % at 20 µM; shares compounds with PfGluPho inh; 29% of 820 active; Diaphorase/resazurin coupled assay, resorufin fluorescence;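 active = inhibition averaging 50% or more, tested at 20 µM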;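 also: 0% = DMSO with enzyme and 100% = DMSO wells lacking diaphorase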
# Starred values were filed as active, the others as inactive; nt = no result given. In the library only some 1.7% were active in any assay of this set; here they are far more common.
SMILES,APJ ag,Beta2AR agonist,CXCR6 block,CCR6 antagonist,PfGluPho inh,APJ antagonist,PfG6PD confirm,others
Nc1cc(-c2ccncc2)c[nH]c1=O,-1,-1,0,-9,64*,9,30,
Nc1nonc1-n1nnc(C(=O)N/N=C/c2ccc(Br)cc2)c1-c1ccc2c(c1)OCO2,9,9,-9,-8,-8,-13,nt,
[O-][N+](=Cc1ccccc1)c1ccc(Cl)cc1,nt,5,2,15,87*,nt,92*,Diaph ctr 10uM=62*;Diaphorase 30uM=30
COc1cccc(/C=N/NC(=O)c2c(C)nc3ccc(Br)cn23)c1O,4,6,0,-10,-15,4,nt,
CCCc1nc2c(=O)n(C)c(=O)nc-2n(C)n1,nt,80*,-14,7,109*,nt,103*,Diaph ctr 10uM=98*;Diaphorase 30uM=100*
COC(=O)C1=C(C)N(Cc2ccccc2)C(=NCCc2cccnc2)N[C@H]1c1ccccc1,-2,19,10,15,2,0,nt,
Cc1cccc(N2C(=O)C(Cc3ccccc3)NC2=S)c1 (stereo unspecified),-8,-4,-1,11,12,9,nt,
Cc1ccc(O)c(N=Cc2ccc(C)s2)c1,2,0,-14,-2,67*,4,20,
O=C(CCN1C(=O)/C(=C/c2cccs2)SC1=S)N1CCCCC1,-1,-2,5,7,-16,16,nt,
O=C(NCc1ccc(Cl)c(Cl)c1)c1cc(C2CCCCN2C(=O)CCc2ccccc2)on1 (stereo unspecified),nt,nt,13,nt,nt,nt,nt,
O=C(CN1C(=O)C2C3C=CC(C3)C2C1=O)OCC(=O)c1ccc(Cl)cc1 (stereo unspecified),9,-4,3,13,8,3,nt,
Cc1cc(C)c2c(N)c(C(=O)N3CCCCCC3)sc2n1,-4,-22,-5,0,70*,28,1,
CN(C)C(=S)Nn1c(-c2ccccc2)nc2ccccc2c1=O,-1,5,-6,3,-1,-7,nt,
CCC(COC)Oc1cc(NCc2ccccc2)c2ncn(C(C)C)c2c1 (stereo unspecified),11,4,-14,5,83*,-19,40,
COc1cc(-c2nc(-c3ccc(NC(=O)c4ccc(Br)o4)cc3)no2)cc(OC)c1OC,2,13,-1,-9,23,-20,nt,
Nc1ccc(N(CCO)CCO)cc1,3,1,-11,-10,63*,-16,55*,Diaph ctr 10uM=25;Diaphorase 30uM=14
CCc1nnc(N/N=C/c2c(C)[nH]c3ccccc23)n1N,0,7,-20,-10,60*,-35,38,
CCC1(CC)Cc2ccccc2C(N)=C1C#N,-3,0,8,9,61*,21,49*,Diaph ctr 10uM=50*;Diaphorase 30uM=36
Cc1ccc2nc(SCc3nnc(-c4cccs4)o3)[nH]c2c1,3,-6,-2,0,84*,14,41,
CC(=O)Nc1cccc(NC(=O)C2CCCO2)c1 (stereo unspecified),nt,nt,3,nt,32,nt,nt,

# Bioassay records deposited in PubChem BioAssay by several laboratories.
